Experiments:
[1] = Selectivity index, ratio of IC50 for rat L6 cells to IC50 for bloodstream trypomastigote forms of Trypanosoma brucei rhodesiense STIB 900
Leishmania donovani = assay: Antileishmanial activity against axenic amastigote forms of Leishmania donovani MHOM/ET/67/L82 assessed as inhibition of growth; assay type: functional, organism-based
Summary of the method: (§1)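 Parasite growth assay run in 96-well format per an earlier protocol. Dose–response curves were constructed, and the 50% growth-inhibitory concentration was calculated by linear regression from the sigmoidal dose–inhibition curves.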

[2] = Selectivity index, ratio of IC50 for rat L6 cells to IC50 for amastigote forms of Leishmania donovani MHOM/ET/67/L82
Trypanosoma cruzi [3] = assay: Antichagasic activity against amastigote forms of Trypanosoma cruzi Tulahuen C4 assessed as inhibition of growth; assay type: functional, organism-based; summary of the method: as §1
[4] = Selectivity index, ratio of IC50 for rat L6 cells to IC50 for amastigote forms of Trypanosoma cruzi Tulahuen C4
[5] = tested on: Trypanosoma brucei rhodesiense; assay: Antitrypanosomal activity against bloodstream trypomastigote forms of Trypanosoma brucei rhodesiense STIB 900 assessed as inhibition of growth; assay type: functional, organism-based; summary of the method: as §1
L6 = assay: Cytotoxicity against rat L6 cells assessed as cell viability; assay type: cell-based
[6] = tested on: Trypanosoma brucei brucei; assay: Activity of histidine tagged recombinant Trypanosoma brucei brucei type 1 nitroreductase assessed as NADH oxidation at 100 uM by spectrophotometry method
Summary of the method: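 Purified recombinant his-tagged T. b. brucei type I nitroreductase. Each nitrotriazole substrate at 100 µM with NADH at 100 µM. NADH oxidation followed spectrophotometrically at 340 nm. Specific activity expressed as nmol NADH oxidized per min per mg enzyme.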

[7] = tested on: Trypanosoma brucei brucei; assay: Ratio of IC50 for bloodstream forms of Trypanosoma brucei brucei overexpressing type I nitroreductase in absence of tetracycline to IC50 for bloodstream forms of Trypanosoma brucei brucei overexpressing type I nitroreductase in presence of tetracycline; assay type: functional
Trypanosoma cruzi [8] = assay: Activity of histidine tagged recombinant Trypanosoma cruzi type 1 nitroreductase assessed as NADH oxidation at 100 uM by spectrophotometry method
Summary of the method: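 Purified recombinant T. cruzi type I nitroreductase, prepared and assayed per earlier work. Specific activity expressed as NADH oxidized per min per mg protein.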

[9] = tested on: Trypanosoma brucei brucei; assay: Antimicrobial activity against bloodstream forms of Trypanosoma brucei brucei overexpressing type I nitroreductase assessed as reduction in cell viability after 3 days by alamar blue assay in absence of tetracycline; assay type: functional, organism-based; conditions: 72 h
[10] = tested on: Trypanosoma brucei brucei; assay: Antimicrobial activity against bloodstream forms of Trypanosoma brucei brucei overexpressing type I nitroreductase assessed as reduction in cell viability after 3 days by alamar blue assay in presence of tetracycline; assay type: functional, organism-based; conditions: 72 h
Trypanosoma cruzi [11] = assay: Antichagasic activity against firefly luciferase expressing trypamastigote forms of transgenic Trypanosoma cruzi Y infected in Balb/c mouse assessed as reduction in parasite level at 15 mg/kg/day, ip dosed for 10 days by luciferase reporter gene assay; assay type: functional; conditions: 240 h
Summary of the method: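 Balb/c mice were infected with luciferase-expressing T. cruzi Y trypomastigotes and imaged at baseline after i.p. D-luciferin 150 mg/kg in PBS. Ratio = post-treatment / pre-treatment luciferase signal per animal; group mean ± SD.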

[12] = tested on: Trypanosoma brucei brucei; assay: Antimicrobial activity against bloodstream forms of Trypanosoma brucei brucei assessed as reduction in cell viability after 3 days by alamar blue assay; assay type: functional, organism-based; conditions: 72 h
Mus musculus = assay: Toxicity in Balb/c mouse infected with firefly luciferase expressing trypamastigote forms of transgenic Trypanosoma cruzi Y at 15 mg/kg/day, ip dosed for 10 days; assay type: organism-based; conditions: in vivo, 240 h
Cytochrome P450 2D6 = Cytochrome P450 2D6 (Homo sapiens, UniProt P10635); assay: Inhibition of CYP2D6 in human Liver microsomes after 5 mins by LC-MS/MS method
Cytochrome P450 2D6, sequence (P10635 whole entry): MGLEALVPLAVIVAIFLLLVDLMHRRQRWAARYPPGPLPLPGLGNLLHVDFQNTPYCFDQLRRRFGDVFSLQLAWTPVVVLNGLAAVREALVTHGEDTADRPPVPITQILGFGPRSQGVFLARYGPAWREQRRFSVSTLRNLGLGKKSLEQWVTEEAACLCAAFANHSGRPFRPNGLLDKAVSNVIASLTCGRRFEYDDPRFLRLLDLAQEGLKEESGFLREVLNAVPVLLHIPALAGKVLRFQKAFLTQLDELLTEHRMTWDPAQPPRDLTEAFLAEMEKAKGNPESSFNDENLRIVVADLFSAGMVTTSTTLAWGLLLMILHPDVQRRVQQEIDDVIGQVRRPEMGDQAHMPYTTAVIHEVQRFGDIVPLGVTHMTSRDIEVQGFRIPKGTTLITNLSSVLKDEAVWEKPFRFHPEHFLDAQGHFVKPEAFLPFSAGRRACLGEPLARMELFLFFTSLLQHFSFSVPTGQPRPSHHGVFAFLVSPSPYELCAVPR

Cytochrome P450 2C9 = Cytochrome P450 2C9 (Homo sapiens, UniProt P11712); assay: Inhibition of CYP2C9 in human Liver microsomes after 5 mins by LC-MS/MS method
Cytochrome P450 2C9, sequence (P11712 whole entry): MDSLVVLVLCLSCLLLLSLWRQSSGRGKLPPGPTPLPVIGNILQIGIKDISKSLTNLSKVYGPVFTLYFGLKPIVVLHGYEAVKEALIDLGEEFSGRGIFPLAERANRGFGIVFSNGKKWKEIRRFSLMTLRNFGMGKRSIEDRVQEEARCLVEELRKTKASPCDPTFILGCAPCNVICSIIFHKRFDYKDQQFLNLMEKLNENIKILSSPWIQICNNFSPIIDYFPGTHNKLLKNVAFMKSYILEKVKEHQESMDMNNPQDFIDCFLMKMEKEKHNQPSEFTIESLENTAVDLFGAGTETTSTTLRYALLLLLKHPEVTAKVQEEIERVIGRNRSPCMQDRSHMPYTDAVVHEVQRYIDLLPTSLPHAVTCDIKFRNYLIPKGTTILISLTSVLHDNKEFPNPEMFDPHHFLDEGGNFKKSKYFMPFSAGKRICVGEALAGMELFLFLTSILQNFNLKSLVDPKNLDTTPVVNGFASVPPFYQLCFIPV

Cytochrome P450 2C19 = Cytochrome P450 2C19 (Homo sapiens, UniProt P33261); assay: Inhibition of CYP2C19 in human Liver microsomes after 35 mins by LC-MS/MS method
Cytochrome P450 2C19, sequence (P33261 whole entry): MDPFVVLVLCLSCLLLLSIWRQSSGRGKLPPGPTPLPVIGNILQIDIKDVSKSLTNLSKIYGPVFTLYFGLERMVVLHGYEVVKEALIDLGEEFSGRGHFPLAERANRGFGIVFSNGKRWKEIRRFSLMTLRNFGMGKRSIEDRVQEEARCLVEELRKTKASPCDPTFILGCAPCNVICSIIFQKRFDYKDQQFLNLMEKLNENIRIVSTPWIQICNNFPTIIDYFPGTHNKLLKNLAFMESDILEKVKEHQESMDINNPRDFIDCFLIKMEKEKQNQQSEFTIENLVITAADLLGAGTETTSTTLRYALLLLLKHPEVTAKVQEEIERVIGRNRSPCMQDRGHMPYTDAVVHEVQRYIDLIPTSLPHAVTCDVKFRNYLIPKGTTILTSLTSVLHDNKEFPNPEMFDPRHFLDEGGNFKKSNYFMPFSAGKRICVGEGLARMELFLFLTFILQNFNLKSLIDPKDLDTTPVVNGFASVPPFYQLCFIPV

[13] = Efflux ratio of permeability from basolateral to apical side over apical to basolateral side in human Caco2 cells after 2 hrs by LC-MS/MS method; conditions: Caco-2
Cytochrome P450 3A4 = Cytochrome P450 3A4 (Homo sapiens, UniProt P08684); assay: Inhibition of CYP3A4 in human Liver microsomes after 5 mins by LC-MS/MS method
Cytochrome P450 3A4, sequence (P08684 whole entry): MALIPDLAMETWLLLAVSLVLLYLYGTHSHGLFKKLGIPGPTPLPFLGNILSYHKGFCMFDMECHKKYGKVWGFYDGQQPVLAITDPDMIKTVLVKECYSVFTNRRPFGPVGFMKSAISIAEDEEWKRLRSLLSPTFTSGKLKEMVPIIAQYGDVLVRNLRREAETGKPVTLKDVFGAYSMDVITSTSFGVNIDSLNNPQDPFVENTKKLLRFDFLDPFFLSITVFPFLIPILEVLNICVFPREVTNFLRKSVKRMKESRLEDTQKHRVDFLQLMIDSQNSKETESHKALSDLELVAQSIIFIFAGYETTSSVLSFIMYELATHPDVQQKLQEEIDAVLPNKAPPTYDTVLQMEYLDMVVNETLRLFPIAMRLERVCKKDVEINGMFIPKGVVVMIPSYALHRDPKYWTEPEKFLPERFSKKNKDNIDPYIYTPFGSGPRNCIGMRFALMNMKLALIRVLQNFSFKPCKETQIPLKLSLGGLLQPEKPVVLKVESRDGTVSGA

Cytochrome P450 2C8 = molecular target: T1, Cytochrome P450 2C8 (Homo sapiens, UniProt P10632); assay: Inhibition of CYP2C8 in human Liver microsomes after 5 mins by LC-MS/MS method
T1 sequence (P10632 whole entry): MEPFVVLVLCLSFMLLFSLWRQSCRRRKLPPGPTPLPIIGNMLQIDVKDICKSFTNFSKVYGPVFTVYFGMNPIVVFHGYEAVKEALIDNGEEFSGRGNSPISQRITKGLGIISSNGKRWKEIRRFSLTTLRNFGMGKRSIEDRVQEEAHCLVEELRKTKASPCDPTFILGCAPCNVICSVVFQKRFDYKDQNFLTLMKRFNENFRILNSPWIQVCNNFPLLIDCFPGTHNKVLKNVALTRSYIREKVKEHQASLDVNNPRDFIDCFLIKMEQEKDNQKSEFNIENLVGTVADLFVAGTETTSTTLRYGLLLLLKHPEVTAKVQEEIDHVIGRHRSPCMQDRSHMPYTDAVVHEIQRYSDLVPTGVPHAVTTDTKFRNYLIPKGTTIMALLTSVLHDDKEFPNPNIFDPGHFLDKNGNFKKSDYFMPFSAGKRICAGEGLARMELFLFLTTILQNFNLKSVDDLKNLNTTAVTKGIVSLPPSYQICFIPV

[14] = Half life in human liver S9 microsomes in absence of NADPH by LC-MS/MS method
[15] = Half life in human liver S9 microsomes in presence of NADPH by LC-MS/MS method

SMILES | selectivity ratio ([1]; L6 cells) | IC50 (Leishmania donovani) [µM] | selectivity ratio ([2]; L6 cells) | IC50 (Trypanosoma cruzi [3]) [µM] | selectivity ratio ([4]; L6 cells) | IC50 [5] [µM] | IC50 (L6) [µM] | Activity [6] [nmol/min/mg] | Activity (Trypanosoma cruzi [8]) [nmol/min/mg] | IC50 [12] [µM] | other results
O=C(Cn1ccnc1[N+](=O)[O-])N1CCN(c2ncccn2)CC1 | 1.79 | 133 | 2.11 | 142 | 1.97 | 157 | 280 | – | – | – | –
O=C(Cn1cnc([N+](=O)[O-])n1)N1CCN(c2ccccn2)CC1 | 8.98 | 18.5 | 9.35 | 4.64 | 37.3 | 19.3 | 173 | – | – | – | –
O=C(CN1CCN(c2ccc(Cl)c(Cl)c2)CC1)N1CCN(c2ccc(Cl)c(Cl)c2)CC1 | < 1 | 6.27 | 3 | 1.81 | 11 | 26 | 20.2 | – | – | – | –
O=C(Cn1cnc([N+](=O)[O-])n1)N1CCN(c2ccc(Cl)c(Cl)c2)CC1 | 24 | 1.22 | 89 | 0.169 | 641 | 4.48 | 108 | 2320 | 753 | 4.73 | Ratio IC50 [7]: 12.3; IC50 [9]: 7.97 µM; IC50 [10]: 0.65 µM; inhibition in vivo at 15 mg/kg/day (Trypanosoma cruzi [11]): 77%; Activity (Mus musculus): Non-toxic
O=C(Cn1cnc([N+](=O)[O-])n1)N1CCN(c2ccc(Cl)cc2)CC1 | > 4 | 9.39 | > 30 | 1.12 | > 254 | 74.3 | > 285 | 2180 | 761 | > 30 | –
O=C(Cn1cnc([N+](=O)[O-])n1)N1CCN(C(=O)C2CC2)CC1 | 1.83 | 30.6 | 5.12 | 148 | 1.05 | 85.2 | 156 | – | – | – | –
O=C(Cn1cnc([N+](=O)[O-])n1)N1CCN(c2ncccn2)CC1 | 4.5 | 22.9 | 6.52 | 10 | 15 | 33.4 | 150 | 2060 | 743 | > 30 | –
O=C(CN1CCN(c2ccc(C(F)(F)F)cc2)CC1)N1CCN(c2ccc(C(F)(F)F)cc2)CC1 | 1.2 | 5.03 | 6 | 2.71 | 12 | 24.6 | 31.7 | – | – | – | –
O=C(Cn1ccnc1[N+](=O)[O-])NCc1ccccc1 [BENZNIDAZOLE] | – | – | – | – | – | – | – | 1540 | 680 | – | inhibition in vivo at 15 mg/kg/day (Trypanosoma cruzi [11]): 99%
Cc1ccc(N2CCN(CC(=O)N3CCN(c4ccc(C)cc4)CC3)CC2)cc1 | 8.1 | 24.2 | 9 | 29.8 | 7 | 26.3 | 213 | – | – | – | –
N#Cc1ccccc1N1CCN(C(=O)Cn2cnc([N+](=O)[O-])n2)CC1 | 19 | 14.6 | 15 | 2.85 | 75 | 11.3 | 213 | – | – | – | –
O=C(CN1CCN(c2ccc(Cl)cc2)CC1)N1CCN(c2ccc(Cl)cc2)CC1 | 9 | 18 | 6 | 6.06 | 19 | 12.6 | 116 | – | – | – | –
O=C(Cn1cnc([N+](=O)[O-])n1)N1CCN(Cc2ccc(Cl)c(Cl)c2)CC1 | – | 8.13 | – | 0.298 | – | 0.231 | 59.9 | 3730 | 745 | 3.59 | IC50 (Cytochrome P450 2D6): > 20 µM; Ratio IC50 [7]: 7.2; IC50 (Cytochrome P450 2C9): > 20 µM; selectivity ratio ([1]; l6): 260; IC50 [9]: 4.13 µM; selectivity ratio ([2]; l6): 7.36; IC50 (Cytochrome P450 2C19): > 20 µM; efflux ratio at 2 h [13]: 0.91; IC50 [10]: 0.58 µM; IC50 (Cytochrome P450 3A4): > 20 µM; selectivity ratio ([4]; l6): 201; IC50 (Cytochrome P450 2C8): > 20 µM
N#Cc1ccccc1N1CCN(CC(=O)N2CCN(c3ccccc3C#N)CC2)CC1 | 9.9 | 24.3 | 4 | 25.7 | 5 | 12.8 | 127 | – | – | – | –
COc1ccc(N2CCN(C(=O)Cn3cnc([N+](=O)[O-])n3)CC2)cc1 | 8.1 | 18.5 | 7.18 | 2.42 | 54.7 | 16.4 | 133 | – | – | – | –
O=C(Cn1cnc([N+](=O)[O-])n1)N1CCN(C(c2ccccc2)c2ccc(Cl)cc2)CC1 (centres undefined) | 6.43 | 1.45 | 14.6 | 0.073 | 302 | 3.41 | 21.9 | 3910 | 672 | 2.75 | Ratio IC50 [7]: 3.7; IC50 [9]: 3.86 µM; IC50 [10]: 1.04 µM
Cc1ccc(N2CCN(C(=O)Cn3cnc([N+](=O)[O-])n3)CC2)cc1 | 15 | 10.8 | 14 | 1.33 | 112 | 9.91 | 148 | 2190 | 787 | > 30 | –
O=C(Cn1cnc([N+](=O)[O-])n1)N1CCN(Cc2ccc(C(F)(F)F)cc2)CC1 | – | 9.7 | – | 0.862 | – | 1.39 | 111 | 3800 | 701 | 26 | IC50 [9]: > 30 µM; IC50 [10]: 1.78 µM; half-life [14]: > 3 h; half-life [15]: > 3 h
O=C(Cn1cnc([N+](=O)[O-])n1)N1CCN(c2ccc(C(F)(F)F)cc2)CC1 | 48 | 1.88 | 108 | 0.596 | 340 | 4.22 | 202 | 2190 | 707 | 17.5 | Ratio IC50 [7]: 16; IC50 [9]: 13.6 µM; IC50 [10]: 0.85 µM
